Assay results taken from ChEMBL document CHEMBL1147738, “Potent and selective mitogen-activated protein kinase kinase (MEK) 1,2 inhibitors. 1. 4-(4-bromo-2-fluorophenylamino)-1- methylpyridin-2(1H)-ones” (J Med Chem, 2006).

What was measured:
[1] = target: Casein kinase II (Homo sapiens) (UniProt P67870+P68400+P19784); experiment: Inhibition of CK2 at 10 uM; format: protein-complex assay
How it was run: (§1)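 Kinase panel run at Upstate (Dundee). Each compound was tested at 10 µM against each enzyme and reported as % inhibition.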

[2] = target: Mitogen-activated protein kinase 11 (Homo sapiens) (UniProt Q15759); experiment: Inhibition of SAPK2b/p38--beta-2 at 10 uM; how it was run: as §1
[3] = target: Dual specificity tyrosine-phosphorylation-regulated kinase 1A (Homo sapiens) (UniProt Q13627); experiment: Inhibition of DYRK1a at 10 uM; how it was run: as §1
[4] = target: cAMP-dependent protein kinase (PKA) (Homo sapiens) (UniProt P22694+P17612+P22612); experiment: Inhibition of PKA at 10 uM; format: protein assay; how it was run: as §1
[5] = target: T1, MAP kinase-activated protein kinase 5 (Homo sapiens) (UniProt Q8IW41); experiment: Inhibition of PRAK at 10 uM; how it was run: as §1
T1 sequence (whole entry): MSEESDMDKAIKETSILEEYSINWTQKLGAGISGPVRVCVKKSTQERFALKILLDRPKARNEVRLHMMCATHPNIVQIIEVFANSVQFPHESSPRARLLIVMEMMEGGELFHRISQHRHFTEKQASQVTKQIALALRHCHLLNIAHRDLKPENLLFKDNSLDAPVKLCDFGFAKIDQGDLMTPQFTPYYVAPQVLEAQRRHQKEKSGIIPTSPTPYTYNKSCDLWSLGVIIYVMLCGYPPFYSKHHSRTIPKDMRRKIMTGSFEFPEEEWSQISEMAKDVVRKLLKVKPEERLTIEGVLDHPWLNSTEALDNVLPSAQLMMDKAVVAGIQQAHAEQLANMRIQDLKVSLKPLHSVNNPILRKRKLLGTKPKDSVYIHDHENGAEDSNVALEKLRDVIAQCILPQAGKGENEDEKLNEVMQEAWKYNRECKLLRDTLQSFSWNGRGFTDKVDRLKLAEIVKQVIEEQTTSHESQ

[6] = Clearance in rat; format: ADME, organism-based; conditions: Sprague-Dawley, in vivo
How it was run: (§2)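 Male Sprague Dawley rats (6-10 weeks) received IV 1 mg/kg (10% DMSO/90% saline) and PO 10 mg/kg (1% CMC/0.5% Tween 80). Serial tail-vein plasma was taken up to 24 h (IV) or 72 h (PO) and analysed by LC/MS/MS (9 ng/mL to 20 µg/mL). Parameters were calculated non-compartmentally.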

[7] = target: AMP-activated protein kinase, AMPK (Homo sapiens) (UniProt P54646+O43741+P54619+Q9UGJ0+Q9Y478+Q13131+Q9UGI9); experiment: Inhibition of AMPK at 10 uM; format: protein-complex assay; how it was run: as §1
[8] = target: Mitogen-activated protein kinase 14 (Homo sapiens) (UniProt Q16539); experiment: Inhibition of SAPK2a/p38 at 10 uM; how it was run: as §1
[9] = organism: Homo sapiens; conditions: at 10 µM
[10] = target: MAP kinase-activated protein kinase 2 (Homo sapiens) (UniProt P49137); experiment: Inhibition of MAPKAP-K2 at 10 uM; how it was run: as §1
[11] = test system: Rattus norvegicus; experiment: AUC in rat at 10 mg/kg, po; format: ADME, organism-based, Sprague-Dawley, Plasma; set-up: dose 10 mg/kg, route oral; conditions: in vivo
How it was run: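 Male Sprague Dawley rats (6-10 weeks) were given 10 mg/kg by oral gavage (2 mg/mL in 1% CMC/0.5% Tween 80, 5 mL/kg). Tail-vein EDTA blood was drawn at 15 and 30 min and 1, 2, 4, 8, 12, 24, 48, 72 h. Plasma was quantified by LC/MS/MS after methanol precipitation. Parameters came from non-compartmental analysis.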

[12] = target: Tyrosine-protein kinase Lck (Homo sapiens) (UniProt P06239); experiment: Inhibition of LCK at 10 uM; how it was run: as §1
[13] = target: Cyclin-dependent kinase 2/cyclin A (Homo sapiens) (UniProt P24941+P20248+P78396); experiment: Inhibition of CDK2/cyclin A at 10 uM; format: protein-complex assay; how it was run: as §1
[14] = target: Glycogen synthase kinase-3 beta (Homo sapiens) (UniProt P49841); experiment: Inhibition of GSK3b at 10 uM; how it was run: as §1
[15] = target: Ribosomal protein S6 kinase alpha-5 (Homo sapiens) (UniProt O75582); experiment: Inhibition of MSK1 at 10 uM; how it was run: as §1
[16] = target: RAC-alpha serine/threonine-protein kinase (Homo sapiens) (UniProt P31749); experiment: Inhibition of PKBa at 10 uM; how it was run: as §1
[17] = target: Mitogen-activated protein kinase 1 (Homo sapiens) (UniProt P28482); experiment: Inhibition of MAPK2/ERK2 at 10 uM; how it was run: as §1
[18] = target: T2, Serine/threonine-protein kinase Chk1 (Homo sapiens) (UniProt O14757); experiment: Inhibition of CHK1 at 10 uM; how it was run: as §1
T2 sequence (whole entry): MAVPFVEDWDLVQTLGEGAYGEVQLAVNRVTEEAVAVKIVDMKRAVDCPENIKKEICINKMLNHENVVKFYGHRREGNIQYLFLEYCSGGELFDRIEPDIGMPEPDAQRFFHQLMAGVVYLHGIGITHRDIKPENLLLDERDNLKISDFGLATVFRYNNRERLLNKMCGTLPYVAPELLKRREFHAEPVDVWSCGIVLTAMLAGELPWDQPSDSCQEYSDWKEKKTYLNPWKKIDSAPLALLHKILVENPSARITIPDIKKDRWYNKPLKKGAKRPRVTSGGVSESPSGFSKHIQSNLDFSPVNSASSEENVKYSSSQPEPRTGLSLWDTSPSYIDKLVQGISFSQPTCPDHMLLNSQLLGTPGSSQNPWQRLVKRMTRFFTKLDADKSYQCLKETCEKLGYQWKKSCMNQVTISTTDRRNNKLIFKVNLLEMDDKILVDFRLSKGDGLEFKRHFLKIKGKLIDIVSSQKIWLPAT

[19] = Half life in rat at 1 mg/kg, iv; format: ADME, organism-based; set-up: dose 1 mg/kg, route intravenous; conditions: Sprague-Dawley, in vivo
How it was run: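 Male Sprague Dawley rats (6-10 weeks), fed ad lib, dosed IV at 1 mg/kg (1 mg/mL in 10% DMSO/90% normal saline, 1 mL/kg). Tail-vein EDTA blood sampled 1, 5, 15, 30 min and 1, 2, 4, 8, 12, 24 h. Plasma analysed by LC/MS/MS after methanol protein precipitation, range 9 ng/mL to 20 µg/mL. Parameters derived by non-compartmental analysis.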

[20] = test system: Malme-3M; experiment: Inhibition of cellular viability of Malme-3M cells; format: functional, Homo sapiens
[21] = Oral bioavailability in rat; format: ADME, organism-based; conditions: Sprague-Dawley, in vivo; how it was run: as §2
[22] = target: Ribosomal protein S6 kinase (P70S6K) (Homo sapiens) (UniProt Q9UBS0+P23443); experiment: Inhibition of p70 S6K at 10 uM; format: protein-complex assay; how it was run: as §1
[23] = Volume of distribution in rat; format: ADME, organism-based; conditions: Sprague-Dawley, in vivo, read-out: Vdss; how it was run: as §2
[24] = target: Rho-associated protein kinase 2 (Homo sapiens) (UniProt O75116); experiment: Inhibition of ROCK 2 at 10 uM; how it was run: as §1
Chain of Rho-associated protein kinase 2 (Homo sapiens) (O75116 whole entry, looked up): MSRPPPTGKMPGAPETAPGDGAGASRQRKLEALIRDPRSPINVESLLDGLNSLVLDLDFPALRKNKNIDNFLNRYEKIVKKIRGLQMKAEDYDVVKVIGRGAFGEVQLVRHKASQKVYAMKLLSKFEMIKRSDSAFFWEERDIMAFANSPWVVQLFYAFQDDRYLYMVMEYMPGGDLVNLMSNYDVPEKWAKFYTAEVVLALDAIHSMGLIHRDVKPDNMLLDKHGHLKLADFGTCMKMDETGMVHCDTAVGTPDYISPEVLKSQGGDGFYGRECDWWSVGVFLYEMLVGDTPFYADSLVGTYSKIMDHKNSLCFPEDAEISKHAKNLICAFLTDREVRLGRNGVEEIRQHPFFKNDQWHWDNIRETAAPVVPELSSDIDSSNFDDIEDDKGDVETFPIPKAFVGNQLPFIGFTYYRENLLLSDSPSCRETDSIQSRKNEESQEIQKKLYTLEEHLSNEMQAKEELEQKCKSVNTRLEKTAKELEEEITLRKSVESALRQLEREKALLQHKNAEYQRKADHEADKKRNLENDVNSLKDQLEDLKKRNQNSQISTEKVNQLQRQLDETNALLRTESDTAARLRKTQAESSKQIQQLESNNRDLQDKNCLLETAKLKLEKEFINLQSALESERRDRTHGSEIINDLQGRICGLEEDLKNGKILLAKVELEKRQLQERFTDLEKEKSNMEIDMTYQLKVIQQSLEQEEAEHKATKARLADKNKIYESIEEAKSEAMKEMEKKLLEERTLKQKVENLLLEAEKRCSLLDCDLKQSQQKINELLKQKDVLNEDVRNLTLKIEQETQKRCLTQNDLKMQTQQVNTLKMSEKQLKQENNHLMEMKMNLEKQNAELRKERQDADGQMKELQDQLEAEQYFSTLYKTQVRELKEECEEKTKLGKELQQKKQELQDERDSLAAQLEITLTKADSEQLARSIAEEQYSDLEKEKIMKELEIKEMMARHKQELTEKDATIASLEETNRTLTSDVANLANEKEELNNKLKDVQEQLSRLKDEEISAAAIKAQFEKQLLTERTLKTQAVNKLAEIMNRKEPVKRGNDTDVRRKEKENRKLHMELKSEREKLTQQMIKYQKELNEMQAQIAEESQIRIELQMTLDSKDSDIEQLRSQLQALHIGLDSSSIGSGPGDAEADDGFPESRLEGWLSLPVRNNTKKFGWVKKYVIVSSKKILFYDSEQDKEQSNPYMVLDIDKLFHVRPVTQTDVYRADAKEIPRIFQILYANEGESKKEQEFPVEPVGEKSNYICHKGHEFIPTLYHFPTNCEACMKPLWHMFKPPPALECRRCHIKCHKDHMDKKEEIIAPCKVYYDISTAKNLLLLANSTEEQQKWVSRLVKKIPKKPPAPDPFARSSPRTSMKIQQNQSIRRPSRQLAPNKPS

Chain of Mitogen-activated protein kinase 1 (Homo sapiens) (P28482 whole entry): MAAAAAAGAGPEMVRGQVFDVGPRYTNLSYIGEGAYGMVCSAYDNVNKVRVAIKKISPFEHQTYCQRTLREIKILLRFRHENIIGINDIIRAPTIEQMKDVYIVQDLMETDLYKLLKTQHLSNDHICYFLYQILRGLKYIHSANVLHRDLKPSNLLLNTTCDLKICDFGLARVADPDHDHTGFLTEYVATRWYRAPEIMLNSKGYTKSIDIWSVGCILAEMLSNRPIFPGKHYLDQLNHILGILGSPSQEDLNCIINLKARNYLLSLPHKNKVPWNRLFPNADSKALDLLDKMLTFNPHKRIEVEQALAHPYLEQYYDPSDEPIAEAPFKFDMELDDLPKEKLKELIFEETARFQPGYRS
Chain of Tyrosine-protein kinase Lck (Homo sapiens) (P06239 2-509 limits assumed): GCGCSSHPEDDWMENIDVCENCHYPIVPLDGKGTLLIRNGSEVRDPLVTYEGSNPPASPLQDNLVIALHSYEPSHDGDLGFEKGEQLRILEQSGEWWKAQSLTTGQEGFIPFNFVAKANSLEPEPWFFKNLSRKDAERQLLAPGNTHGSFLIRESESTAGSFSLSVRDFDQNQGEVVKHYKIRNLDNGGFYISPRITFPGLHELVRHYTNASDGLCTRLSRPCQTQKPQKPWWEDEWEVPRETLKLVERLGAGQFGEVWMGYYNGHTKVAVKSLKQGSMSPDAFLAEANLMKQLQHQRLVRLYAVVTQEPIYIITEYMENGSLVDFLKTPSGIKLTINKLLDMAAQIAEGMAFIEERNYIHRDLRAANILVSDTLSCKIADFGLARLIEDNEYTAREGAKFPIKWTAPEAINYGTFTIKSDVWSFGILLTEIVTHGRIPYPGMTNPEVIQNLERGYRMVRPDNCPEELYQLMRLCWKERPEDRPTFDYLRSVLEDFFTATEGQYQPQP
Chain of Ribosomal protein S6 kinase alpha-5 (Homo sapiens) (O75582 whole entry, looked up): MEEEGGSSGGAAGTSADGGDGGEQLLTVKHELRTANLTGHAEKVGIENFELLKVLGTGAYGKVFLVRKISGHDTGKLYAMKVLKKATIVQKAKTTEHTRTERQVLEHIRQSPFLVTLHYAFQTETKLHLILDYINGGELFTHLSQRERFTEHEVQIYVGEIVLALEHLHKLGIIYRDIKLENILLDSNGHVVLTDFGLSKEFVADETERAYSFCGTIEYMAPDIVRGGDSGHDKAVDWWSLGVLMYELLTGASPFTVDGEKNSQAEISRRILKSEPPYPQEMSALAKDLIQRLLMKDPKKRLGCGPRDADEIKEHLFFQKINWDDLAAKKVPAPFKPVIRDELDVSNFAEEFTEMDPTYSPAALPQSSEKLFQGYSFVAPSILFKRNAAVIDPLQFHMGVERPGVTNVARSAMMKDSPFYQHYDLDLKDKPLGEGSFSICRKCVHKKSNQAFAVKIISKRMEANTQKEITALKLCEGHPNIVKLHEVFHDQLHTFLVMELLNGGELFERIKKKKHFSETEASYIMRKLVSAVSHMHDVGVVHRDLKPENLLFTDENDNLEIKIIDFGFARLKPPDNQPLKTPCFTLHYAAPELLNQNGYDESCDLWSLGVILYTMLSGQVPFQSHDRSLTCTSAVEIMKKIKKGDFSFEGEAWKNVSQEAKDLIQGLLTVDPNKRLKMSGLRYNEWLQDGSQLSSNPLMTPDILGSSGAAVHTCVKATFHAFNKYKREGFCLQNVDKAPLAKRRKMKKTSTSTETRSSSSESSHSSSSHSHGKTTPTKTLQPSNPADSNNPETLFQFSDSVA
Chain of RAC-alpha serine/threonine-protein kinase (Homo sapiens) (P31749 whole entry): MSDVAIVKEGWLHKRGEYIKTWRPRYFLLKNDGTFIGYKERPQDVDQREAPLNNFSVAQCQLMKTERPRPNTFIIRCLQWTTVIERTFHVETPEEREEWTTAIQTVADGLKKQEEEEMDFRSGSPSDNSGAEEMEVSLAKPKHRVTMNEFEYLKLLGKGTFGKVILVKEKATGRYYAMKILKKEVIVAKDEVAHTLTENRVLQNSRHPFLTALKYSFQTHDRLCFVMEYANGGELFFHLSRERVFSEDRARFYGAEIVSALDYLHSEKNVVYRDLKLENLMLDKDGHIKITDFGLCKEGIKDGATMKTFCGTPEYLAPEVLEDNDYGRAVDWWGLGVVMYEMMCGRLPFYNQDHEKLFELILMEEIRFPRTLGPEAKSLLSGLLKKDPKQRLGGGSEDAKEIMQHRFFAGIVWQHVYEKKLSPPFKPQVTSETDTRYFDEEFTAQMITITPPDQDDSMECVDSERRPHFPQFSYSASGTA
Chain of Mitogen-activated protein kinase 11 (Homo sapiens) (Q15759 whole entry): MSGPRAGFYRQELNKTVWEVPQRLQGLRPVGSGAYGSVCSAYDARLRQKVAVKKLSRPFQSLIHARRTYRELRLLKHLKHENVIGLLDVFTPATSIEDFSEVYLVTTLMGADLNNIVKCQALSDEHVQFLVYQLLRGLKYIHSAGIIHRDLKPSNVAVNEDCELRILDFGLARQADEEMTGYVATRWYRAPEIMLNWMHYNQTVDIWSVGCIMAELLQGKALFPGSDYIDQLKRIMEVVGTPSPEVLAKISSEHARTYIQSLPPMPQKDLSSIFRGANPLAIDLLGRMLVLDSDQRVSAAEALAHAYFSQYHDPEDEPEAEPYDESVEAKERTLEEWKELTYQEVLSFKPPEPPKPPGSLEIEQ
Chain of Mitogen-activated protein kinase 14 (Homo sapiens) (Q16539 whole entry): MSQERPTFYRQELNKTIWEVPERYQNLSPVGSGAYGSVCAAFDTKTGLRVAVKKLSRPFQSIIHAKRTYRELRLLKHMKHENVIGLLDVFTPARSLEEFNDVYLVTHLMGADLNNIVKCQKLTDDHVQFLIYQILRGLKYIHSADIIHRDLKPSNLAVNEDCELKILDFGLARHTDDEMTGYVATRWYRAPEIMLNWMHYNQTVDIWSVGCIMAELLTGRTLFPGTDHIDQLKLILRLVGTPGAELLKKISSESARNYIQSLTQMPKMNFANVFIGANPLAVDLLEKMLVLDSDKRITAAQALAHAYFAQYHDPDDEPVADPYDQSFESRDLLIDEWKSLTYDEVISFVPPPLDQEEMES
Chain of Glycogen synthase kinase-3 beta (Homo sapiens) (P49841 whole entry, looked up): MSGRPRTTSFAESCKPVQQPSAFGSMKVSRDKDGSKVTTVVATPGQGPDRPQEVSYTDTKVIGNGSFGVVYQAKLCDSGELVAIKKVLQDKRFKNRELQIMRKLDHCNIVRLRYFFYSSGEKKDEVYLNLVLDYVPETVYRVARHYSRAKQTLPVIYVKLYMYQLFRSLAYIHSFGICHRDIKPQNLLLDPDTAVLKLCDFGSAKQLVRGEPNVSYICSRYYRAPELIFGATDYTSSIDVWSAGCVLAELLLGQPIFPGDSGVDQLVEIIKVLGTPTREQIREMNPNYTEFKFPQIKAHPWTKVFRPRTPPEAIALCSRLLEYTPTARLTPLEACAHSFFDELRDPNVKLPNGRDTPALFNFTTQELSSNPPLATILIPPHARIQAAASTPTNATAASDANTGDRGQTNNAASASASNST

inhibition [1] [%]	inhibition [2] [%]	inhibition [3] [%]	inhibition [4] [%]	inhibition [5] [%]	clearance [6] [mL/min/kg]	inhibition [7] [%]	inhibition [8] [%]	inhibition [9] [%]	inhibition [10] [%]	AUC [11] [ng·h/mL]	inhibition [12] [%]	inhibition [13] [%]	inhibition [14] [%]	inhibition [15] [%]	inhibition [16] [%]	inhibition [17] [%]	inhibition [18] [%]	half-life [19] [h]	SMILES	Activity [20] [nM]	also measured
-4	5	2	-7	9	1.5	-4	3	-9	1	88300	-1	8	12	6	12	-9	-3	3.5	CONC(=O)c1cn(C)c(=O)c(C)c1Nc1ccc(Br)cc1F	265	bioavailability [21]: 73%; inhibition [22]: -2%; Vd [23]: 0.4 L/kg; inhibition [24]: 10%
-1	16	10	15	16	8	19	20	-7	8	12000	13	9	17	2	-4	6	11	1.6	Cc1c(Nc2ccc(Br)cc2F)c(C(=O)NOCCO)cn(C)c1=O	11	bioavailability [21]: 53%; inhibition [22]: 18%; Vd [23]: 1.1 L/kg; inhibition [24]: 13%
4	13	15	-1	18	1.9	2	-3	-3	14	75000	9	20	15	5	6	6	8	2.5	CCONC(=O)c1cn(C)c(=O)c(C)c1Nc1ccc(Br)cc1F	118	bioavailability [21]: 80%; inhibition [22]: -1%; Vd [23]: 0.4 L/kg; inhibition [24]: 13%
